Assay results: ChEMBL document CHEMBL1157776, “Synthesis, topoisomerase I and II inhibitory activity, cytotoxicity, and structure-activity relationship study of hydroxylated 2,4-diphenyl-6-aryl pyridines” (Bioorg Med Chem, 2010)
Counter-ions that a name gives are not always drawn.

Assays:
MDA-MB-231 = test: Cytotoxicity against human MDA-MB-231 cells after 2 days by automatic ELISA reader system; format: functional, cell-based; conditions: MDA-MB-231, 48 h
In short: (§1)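 Cells seeded at 2–4 × 10⁴ per well and grown overnight in medium with 10% FBS, 5% CO₂, 37 °C. Compound added on day 2; on day 4 CCK-8 solution added and incubated a further 4 h. Absorbance read at 450 nm and fitted to a four-parameter logistic equation for IC₅₀.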

[1] = biological target: T1, DNA topoisomerase 1 (Homo sapiens) (UniProt P11387); test: Inhibition of human recombinant TOP1-mediated relaxation of supercoiled Escherichia coli pBR322 DNA at 20 uM after 30 mins by transillumination
T1 sequence (whole entry): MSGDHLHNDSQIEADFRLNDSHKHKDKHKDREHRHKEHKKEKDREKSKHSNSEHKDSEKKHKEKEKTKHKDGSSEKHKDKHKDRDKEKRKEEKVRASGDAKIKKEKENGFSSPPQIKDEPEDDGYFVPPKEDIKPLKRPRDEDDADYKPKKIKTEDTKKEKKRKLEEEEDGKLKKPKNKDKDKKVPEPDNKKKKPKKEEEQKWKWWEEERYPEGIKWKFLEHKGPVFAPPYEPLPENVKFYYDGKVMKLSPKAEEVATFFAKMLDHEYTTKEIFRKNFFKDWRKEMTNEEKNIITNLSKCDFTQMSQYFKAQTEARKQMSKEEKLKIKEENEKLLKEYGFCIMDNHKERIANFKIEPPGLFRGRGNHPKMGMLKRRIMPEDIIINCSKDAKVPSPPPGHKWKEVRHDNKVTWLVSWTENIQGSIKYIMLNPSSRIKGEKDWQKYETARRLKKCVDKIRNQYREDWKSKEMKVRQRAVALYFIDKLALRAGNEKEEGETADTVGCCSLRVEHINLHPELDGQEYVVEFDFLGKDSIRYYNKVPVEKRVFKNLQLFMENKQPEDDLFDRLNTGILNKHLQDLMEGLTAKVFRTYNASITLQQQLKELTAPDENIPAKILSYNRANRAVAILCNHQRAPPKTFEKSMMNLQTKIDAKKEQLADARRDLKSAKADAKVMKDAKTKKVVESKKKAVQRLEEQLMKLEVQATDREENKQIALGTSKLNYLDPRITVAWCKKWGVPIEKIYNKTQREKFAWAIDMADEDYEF
In short: (§2)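 Relaxation assay: 100 ng supercoiled pBR322 with 0.4 units recombinant human topo I, ± compound (DMSO stocks 20 mM), 37 °C, 30 min. Buffer was 10 mM Tris–HCl pH 7.9, 150 mM NaCl, 0.1% BSA, 1 mM spermidine, 5% glycerol. Stopped with sarcosyl/bromophenol blue/glycerol, then 1% agarose gel in TAE at 15 V for 7 h. Ethidium bromide stain, UV transillumination, bands quantitated by densitometry.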

[2] = biological target: DNA topoisomerase 2-alpha (Homo sapiens) (UniProt P11388); test: Inhibition of human recombinant TOP2A-mediated relaxation of supercoiled Escherichia coli pBR322 DNA at 100 uM after 30 mins by transillumination
In short: (§3)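 200 ng supercoiled pBR322 with topo II, ± compound, 30 °C for 30 min. Buffer was 10 mM Tris–HCl pH 7.9, 50 mM NaCl, 5 mM MgCl₂, 1 mM EDTA, 1 mM ATP, BSA. Stopped with 7 mM EDTA, then 1% agarose gel in TAE at 25 V for 4 h. Ethidium bromide stain, UV transillumination, supercoiled DNA quantitated.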

DU-145 = test: Cytotoxicity against human DU145 cells after 2 days by automatic ELISA reader system; format: functional, cell-based; conditions: DU-145, 48 h; in short: as §1
HeLa = test: Cytotoxicity against human HeLa cells after 2 days by automatic ELISA reader system; format: functional, cell-based; conditions: 48 h; in short: as §1
HL-60 = test: Cytotoxicity against human HL60 cells after 2 days by automatic ELISA reader system; format: functional, cell-based; conditions: HL-60, 48 h; in short: as §1
[3] = biological target: T1, DNA topoisomerase 1 (Homo sapiens); test: Inhibition of human recombinant TOP1-mediated relaxation of supercoiled Escherichia coli pBR322 DNA at 100 uM after 30 mins by transillumination; in short: as §2
HCT-15 = test: Cytotoxicity against human HCT15 cells after 2 days by automatic ELISA reader system; format: functional, cell-based; conditions: HCT-15, 48 h; in short: as §1
[4] = biological target: DNA topoisomerase 2-alpha (Homo sapiens) (UniProt P11388); test: Inhibition of human recombinant TOP2A-mediated relaxation of supercoiled Escherichia coli pBR322 DNA at 20 uM after 30 mins by transillumination; in short: as §3

DNA topoisomerase 2-alpha (Homo sapiens), sequence (P11388 whole entry): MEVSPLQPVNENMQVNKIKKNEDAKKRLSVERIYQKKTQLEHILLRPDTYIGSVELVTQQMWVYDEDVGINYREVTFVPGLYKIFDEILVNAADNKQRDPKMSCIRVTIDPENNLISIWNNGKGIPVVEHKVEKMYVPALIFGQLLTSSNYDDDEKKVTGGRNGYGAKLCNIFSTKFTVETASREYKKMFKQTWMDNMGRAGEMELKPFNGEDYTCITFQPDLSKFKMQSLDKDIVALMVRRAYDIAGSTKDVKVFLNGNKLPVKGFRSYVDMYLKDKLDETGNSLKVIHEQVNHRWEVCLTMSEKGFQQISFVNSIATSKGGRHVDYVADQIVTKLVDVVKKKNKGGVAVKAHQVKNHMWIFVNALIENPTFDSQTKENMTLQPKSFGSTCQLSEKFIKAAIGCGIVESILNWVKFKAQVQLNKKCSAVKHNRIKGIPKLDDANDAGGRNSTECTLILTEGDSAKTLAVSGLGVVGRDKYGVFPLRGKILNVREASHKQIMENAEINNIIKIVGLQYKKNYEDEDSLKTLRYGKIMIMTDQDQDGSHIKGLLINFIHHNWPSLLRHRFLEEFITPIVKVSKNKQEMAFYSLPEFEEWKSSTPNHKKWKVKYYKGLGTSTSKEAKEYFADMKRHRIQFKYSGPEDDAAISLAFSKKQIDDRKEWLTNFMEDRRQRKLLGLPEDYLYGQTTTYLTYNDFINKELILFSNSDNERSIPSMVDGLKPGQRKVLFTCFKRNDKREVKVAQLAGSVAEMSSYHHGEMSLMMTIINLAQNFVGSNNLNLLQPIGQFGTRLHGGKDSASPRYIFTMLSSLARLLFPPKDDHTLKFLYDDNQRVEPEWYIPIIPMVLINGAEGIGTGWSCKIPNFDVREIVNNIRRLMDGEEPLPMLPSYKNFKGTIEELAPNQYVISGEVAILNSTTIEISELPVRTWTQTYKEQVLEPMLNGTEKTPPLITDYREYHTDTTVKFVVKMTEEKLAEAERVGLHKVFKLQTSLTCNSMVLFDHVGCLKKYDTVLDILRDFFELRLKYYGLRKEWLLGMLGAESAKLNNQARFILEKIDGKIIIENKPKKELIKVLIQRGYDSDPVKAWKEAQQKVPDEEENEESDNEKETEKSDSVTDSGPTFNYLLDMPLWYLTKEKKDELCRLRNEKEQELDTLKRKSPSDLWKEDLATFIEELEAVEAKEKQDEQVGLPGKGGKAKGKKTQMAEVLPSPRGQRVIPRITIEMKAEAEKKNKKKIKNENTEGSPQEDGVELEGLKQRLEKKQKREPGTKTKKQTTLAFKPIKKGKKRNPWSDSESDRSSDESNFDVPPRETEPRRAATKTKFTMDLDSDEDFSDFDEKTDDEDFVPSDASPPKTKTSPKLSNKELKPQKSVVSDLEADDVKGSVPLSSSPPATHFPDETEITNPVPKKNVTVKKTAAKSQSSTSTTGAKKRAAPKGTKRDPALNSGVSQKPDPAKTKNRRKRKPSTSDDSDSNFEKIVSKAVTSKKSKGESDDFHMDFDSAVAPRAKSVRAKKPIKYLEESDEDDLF

| SMILES | inhibition [1] [%] | inhibition [2] [%] | inhibition [3] [%] | inhibition [4] [%] | IC50 (MDA-MB-231) [µM] | IC50 (DU-145) [µM] | IC50 (HeLa) [µM] | IC50 (HL-60) [µM] | IC50 (HCT-15) [µM] |
| --- | --- | --- | --- | --- | --- | --- | --- | --- | --- |
| Oc1ccc(-c2cc(-c3ccccc3)nc(-c3ccncc3)c2)cc1 | 5.8 | 8.4 | 57.5 |  | 2.1 | 2.2 | 1.6 | 1.4 | 11.7 |
| Oc1cccc(-c2cc(-c3ccccc3)cc(-c3cccc(O)c3)n2)c1 | 10.5 | 86.5 | 67.2 | 49 | 12.8 | 24.9 | 13 | 16.4 | 18.4 |
| Oc1ccc(-c2cc(-c3ccccc3)cc(-c3ccsc3)n2)cc1 |  | 38.3 | 20.4 | 8.3 | 5.7 | 8.5 | 17.3 | 3.6 | 1.1 |
| COc1cccc2c1C(=O)c1c(O)c3c(c(O)c1C2=O)C[C@@](O)(C(=O)CO)C[C@@H]3O[C@H]1C[C@H](N)[C@H](O)[C@H](C)O1 [DOXORUBICIN HYDROCHLORIDE] |  |  |  |  | 0.4 | 1 |  | 0.7 | 1.2 |
| Oc1cccc(-c2cc(-c3ccccc3)cc(-c3ccccc3)n2)c1 | 0 | 48.4 | 12.9 | 32 | 19.3 | 17.9 | 16.1 | 11.5 | 9.95 |
| Oc1cccc(-c2cc(-c3ccccc3)cc(-c3ccncc3)n2)c1 | 25.4 | 3.1 | 70.4 | 1.8 | 10.4 | 19.2 | 28.1 | 23.9 | 27.4 |
| Oc1ccc(-c2cc(-c3ccccc3)cc(-c3ccccc3)n2)cc1 | 43.6 | 27.6 | 52.9 |  | 1.3 | 3 | 1.7 | 1.4 | 3.7 |
| Oc1ccc(-c2cc(-c3ccccc3)cc(-c3ccc(O)cc3)n2)cc1 |  | 76.8 | 0.3 | 33.7 | 6.7 | 22 | 3.3 | 5.7 | 3 |
| Oc1ccccc1-c1cc(-c2ccccc2)cc(-c2ccccc2O)n1 |  | 42.7 | 0 | 12.1 | 37.3 | 8 | 14.8 | 22.4 | > 50 |
| Oc1ccc(-c2cc(-c3ccccc3)cc(-c3cccs3)n2)cc1 |  | 35.4 | 4.9 | 1.3 | 2.4 | 3.7 | 1.7 | 1.7 | 12.5 |
| CC[C@@]1(O)C(=O)OCc2c1cc1n(c2=O)Cc2cc3ccccc3nc2-1 [CAMPTOTHECIN] |  |  |  |  | 0.3 | 0.4 | 0.4 | 0.1 | 0.5 |
| Oc1cccc(-c2cc(-c3ccccc3)nc(-c3ccncc3)c2)c1 | 0.9 | 42.8 | 60.8 | 32.7 | 12.2 | 18.1 | 15 | 12.7 | 18.7 |
| Oc1ccc(-c2cc(-c3ccccc3)cc(-c3cccnc3)n2)cc1 | 0.9 | 18.6 | 44 |  | 2.2 | 8.4 | 13.6 | 4.1 | 15.1 |
| Oc1cccc(-c2cc(-c3ccccc3)cc(-c3ccsc3)n2)c1 | 6.8 | 51.8 | 75.8 | 37.2 | 12.1 | 11.7 | 13.8 | 10.3 | 7.66 |
| COc1cc([C@@H]2c3cc4c(cc3[C@@H](O[C@@H]3O[C@@H]5CO[C@@H](C)O[C@H]5[C@H](O)[C@H]3O)[C@H]3COC(=O)[C@H]23)OCO4)cc(OC)c1O [ETOPOSIDE] |  |  |  | 30.4 | 0.7 | 0.5 | 1.4 | 1 |  |

Continued, in another order:

| inhibition [1] [%] | inhibition [2] [%] | inhibition [3] [%] | inhibition [4] [%] | SMILES | IC50 (MDA-MB-231) [µM] | IC50 (DU-145) [µM] | IC50 (HeLa) [µM] | IC50 (HL-60) [µM] | IC50 (HCT-15) [µM] |
| --- | --- | --- | --- | --- | --- | --- | --- | --- | --- |
| 3.2 | 52.6 | 6.9 | 30.8 | Oc1cccc(-c2cc(-c3ccccc3)nc(-c3ccsc3)c2)c1 | 19 | 11.7 | 14.9 | 12 | 24.6 |
| 0 | 51.6 | 10.2 | 38.6 | Oc1cccc(-c2cc(-c3ccccc3)cc(-c3ccco3)n2)c1 | 13.7 | 14.4 | 9.43 | 9.91 | 13.5 |
|  | 31.2 | 1.5 | 3.1 | Oc1ccccc1-c1cc(-c2ccccc2)nc(-c2ccco2)c1 | 4.6 | 4.9 | 9.7 | 1.9 | 2.5 |
|  | 30.2 | 5 | 10.3 | Oc1ccc(-c2cc(-c3ccccc3)nc(-c3ccco3)c2)cc1 | 1 | 8.6 | 4.5 | 13.7 | 5.1 |
| 1.5 | 37.1 | 8.1 | 21.3 | Oc1cccc(-c2cc(-c3ccccc3)nc(-c3cccnc3)c2)c1 | 22.8 | 18.9 | 17.5 | 12.6 | 18.4 |
| 2 | 57.5 | 9.1 | 34.7 | Oc1cccc(-c2cc(-c3ccccc3)nc(-c3cccs3)c2)c1 | 17.7 | 19.7 | 15.3 | 18.9 | 14.1 |
| 2.8 | 48.1 | 10.8 | 21.3 | Oc1cccc(-c2cc(-c3ccccc3)nc(-c3ccccn3)c2)c1 | 18.7 | 15.5 | 29.8 | 15.1 | 20.9 |
| 3.5 | 47.5 | 48.8 | 31.1 | Oc1cccc(-c2cc(-c3ccccc3)nc(-c3ccco3)c2)c1 | 20.8 | 34.9 | 10.9 | 24 | 13.9 |
|  | 35.2 | 18.6 | 10.2 | Oc1ccc(-c2cc(-c3ccccc3)cc(-c3ccco3)n2)cc1 | 1.4 | 3.2 | 10.9 | 3.3 | 3.5 |
| 5.8 | 53.8 | 51.2 | 43.5 | Oc1cccc(-c2cc(-c3ccccc3)cc(-c3cccs3)n2)c1 | 18.1 | 18.9 | 17 | 14.1 | 10.8 |
| 0 | 68.2 | 11.5 | 32 | Oc1cccc(-c2cc(-c3ccccc3)nc(-c3ccccc3)c2)c1 | 19.5 | 17.9 | 15.1 | 13.5 | 17.9 |
